Source: ChEMBL document CHEMBL4725431, “Harmaline Analogs as Substrate-Selective Cyclooxygenase-2 Inhibitors” (ACS Med Chem Lett, 2020)

Columns and labels:
[1] = target: T1, Prostaglandin G/H synthase 2 (Mus musculus, UniProt Q05769); assay: Inhibition of mouse COX2 using arachidonic acid as substrate preincubated for 3 mins followed by substrate addition and measured for 30 sec by LC/MS analysis
T1 sequence (Q05769 whole entry): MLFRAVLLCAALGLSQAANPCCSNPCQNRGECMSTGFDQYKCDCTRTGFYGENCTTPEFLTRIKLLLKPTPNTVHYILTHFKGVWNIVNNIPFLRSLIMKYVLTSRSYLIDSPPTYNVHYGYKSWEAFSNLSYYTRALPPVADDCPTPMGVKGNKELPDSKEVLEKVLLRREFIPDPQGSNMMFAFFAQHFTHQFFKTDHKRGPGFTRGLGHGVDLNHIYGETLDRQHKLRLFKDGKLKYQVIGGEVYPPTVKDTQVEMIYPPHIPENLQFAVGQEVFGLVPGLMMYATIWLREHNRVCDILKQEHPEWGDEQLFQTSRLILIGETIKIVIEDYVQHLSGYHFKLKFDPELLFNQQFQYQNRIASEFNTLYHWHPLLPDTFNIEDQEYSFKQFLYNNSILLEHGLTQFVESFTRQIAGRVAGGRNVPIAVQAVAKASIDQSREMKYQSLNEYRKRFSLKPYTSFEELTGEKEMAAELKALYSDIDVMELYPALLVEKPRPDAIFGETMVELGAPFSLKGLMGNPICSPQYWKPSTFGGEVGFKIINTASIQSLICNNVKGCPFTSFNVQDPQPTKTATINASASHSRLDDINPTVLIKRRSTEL
How it was run: (§1)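 Purified murine COX-2 (40 nM in footnote; 50 nM in methods) with 100 nM heme and 1 μM PPHP in 50 mM Tris-HCl pH 8.0, 0.5 mM phenol, 5% DMSO final. Five inhibitor concentrations up to 1 μM plus solvent control. Substrate (AA or 2-AG, 5 μM) added at 37 °C for 30 s. Quenched with solvent containing PGE2-d4/PGE2G-d5. Products measured by LC-MS/MS SRM.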

[2] = target: T2, Prostaglandin G/H synthase 1 (Ovis aries, UniProt P05979); assay: Inhibition of ovine COX1 using [1-14C]AA as substrate preincubated for 20 mins followed by substrate addition and measured for 30 sec by thin layer chromatography analysis
T2 sequence (P05979 whole entry): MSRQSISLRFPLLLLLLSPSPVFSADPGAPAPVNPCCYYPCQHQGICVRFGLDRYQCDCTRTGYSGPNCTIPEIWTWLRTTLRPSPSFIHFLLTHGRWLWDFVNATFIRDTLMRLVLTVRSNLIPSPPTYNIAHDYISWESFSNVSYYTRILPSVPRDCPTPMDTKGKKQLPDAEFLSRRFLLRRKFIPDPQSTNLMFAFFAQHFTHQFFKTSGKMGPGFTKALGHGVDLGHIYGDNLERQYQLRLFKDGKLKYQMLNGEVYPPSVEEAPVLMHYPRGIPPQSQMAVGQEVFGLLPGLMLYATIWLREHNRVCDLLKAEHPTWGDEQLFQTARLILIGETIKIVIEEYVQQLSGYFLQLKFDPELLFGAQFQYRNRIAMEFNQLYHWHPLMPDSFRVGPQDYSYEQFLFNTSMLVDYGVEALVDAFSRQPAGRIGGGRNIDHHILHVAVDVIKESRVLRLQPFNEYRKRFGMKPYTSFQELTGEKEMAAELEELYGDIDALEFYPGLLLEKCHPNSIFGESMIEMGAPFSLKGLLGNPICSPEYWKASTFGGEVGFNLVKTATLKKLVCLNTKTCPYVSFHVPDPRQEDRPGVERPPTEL
How it was run: (§2)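 Purified enzyme (murine COX-2 at 63 nM, ovine COX-1 at 22.5 nM), hematin-reconstituted, in 100 mM Tris-HCl pH 8.0 with 500 μM phenol. Several inhibitor concentrations or DMSO vehicle preincubated 20 min, then [1-14C]AA 5 μM added at 37 °C for 30 s. Stopped by ether/methanol/citrate pH 4.0 extraction. Radiolabelled PGs separated on TLC and quantified by radioactivity scanning. Run in triplicate.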

[3] = target: T1, Prostaglandin G/H synthase 2; assay: Inhibition of mouse COX2 using 2-arachidonylglycerol as substrate preincubated for 3 mins followed by substrate addition and measured for 30 sec by LC/MS analysis; how it was run: as §1
[4] = target: T1, Prostaglandin G/H synthase 2; assay: Inhibition of mouse COX2 using [1-14C]AA as substrate preincubated for 20 mins followed by substrate addition and measured for 30 sec by thin layer chromatography analysis; how it was run: as §2

Compound | IC50 [1] [nM] | IC50 [2] [nM] | IC50 [3] [nM] | IC50 [4] [nM]
COc1ccc2c(c1)c1c(n2Cc2ccc(Cl)cc2)C(C)=NCC1 | > 1000 | > 4000 | > 1000 | 2100
COc1cccc2[nH]c3c(c12)CCN=C3C | > 1000 | > 4000 | > 1000 | > 4000
COc1ccc2[nH]c3c(c2c1)CCN=C3C | > 1000 | > 4000 | > 1000 | > 4000
